The values below come from ChEMBL document CHEMBL4028905, “A Unique Approach to Design Potent and Selective Cyclic Adenosine Monophosphate Response Element Binding Protein, Binding Protein (CBP) Inhibitors” (J Med Chem, 2017).

Molecules are shown by their SMILES. Activity calls are given as the source filed them. The rule behind the calls is not given here. A value given as a limit tells only on which side of the number the result lay.

A short description of data set [1]: Total clearance in CD-1 mouse at 1 mg/kg, iv or 5 mg/kg, po by LC-MS/MS analysis. The data set is classed as ADME, organism-based. The settings on record: in vivo. The method in brief: (§1)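 Female CD-1 mice, 6–9 weeks, 20–35 g, n = 3 per route. Dosing was 1 mg/kg i.v. in PEG400/DMSO/water (35/10/55 v/v) or 5 mg/kg p.o. suspended in 0.5% methylcellulose/0.2% Tween 80. Serial tail-nick blood sampled to 24 h and diluted in K2EDTA water. Analysis by acetonitrile precipitation and LC–MS/MS (MRM, positive ESI); LLOQ 0.001 μM.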

Data set [2] concerns the target T1, Bromodomain-containing protein 7 (Homo sapiens, UniProt Q9NPI1).
T1 sequence (Q9NPI1 whole entry): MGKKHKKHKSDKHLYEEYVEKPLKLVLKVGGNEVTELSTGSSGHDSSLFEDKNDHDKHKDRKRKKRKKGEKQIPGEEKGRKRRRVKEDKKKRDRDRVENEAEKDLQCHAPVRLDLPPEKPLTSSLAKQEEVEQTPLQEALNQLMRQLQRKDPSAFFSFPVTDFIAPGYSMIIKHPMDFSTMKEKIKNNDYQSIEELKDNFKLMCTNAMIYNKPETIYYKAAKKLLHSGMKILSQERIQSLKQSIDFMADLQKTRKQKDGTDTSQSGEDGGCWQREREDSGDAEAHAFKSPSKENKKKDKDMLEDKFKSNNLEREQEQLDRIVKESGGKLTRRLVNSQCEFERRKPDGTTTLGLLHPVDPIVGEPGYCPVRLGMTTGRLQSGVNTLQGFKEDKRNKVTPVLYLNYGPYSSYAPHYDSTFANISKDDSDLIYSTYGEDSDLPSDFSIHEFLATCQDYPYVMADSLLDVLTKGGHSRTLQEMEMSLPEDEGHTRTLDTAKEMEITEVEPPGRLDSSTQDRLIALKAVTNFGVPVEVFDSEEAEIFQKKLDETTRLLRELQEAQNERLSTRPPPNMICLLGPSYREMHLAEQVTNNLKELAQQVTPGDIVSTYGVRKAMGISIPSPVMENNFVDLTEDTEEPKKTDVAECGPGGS
Briefly: Binding affinity to human BRD7 (L125 to R254) expressed in mammalian cells by BromoScan assay. The data set is classed as cell-based.

Data set [3] can be described thus: Intrinsic clearance in human liver microsomes at 1 uM in presence of NADPH by LC-MS/MS analysis. The data set is classed as ADME, microsome. The settings on record: read-out: CLH.
Data set [4] concerns the target Bromodomain-containing protein 3 (Homo sapiens, UniProt Q15059). In words: Binding affinity to human BRD3 bromodomain 2 (G306 to P416) expressed in bacterial cells by BromoScan assay. The data set is classed as cell-based.
Data set [5] can be described thus: Volume of distribution at steady state in CD-1 mouse at 1 mg/kg, iv or 5 mg/kg, po by LC-MS/MS analysis. The data set is classed as ADME, organism-based. The following applies: in vivo, read-out: Vdss. The method in brief: as §1
The target of data set [6] is Histone acetyltransferase p300 (Homo sapiens) (UniProt Q09472). Briefly: Binding affinity to human P300 (A1040 to G1161) expressed in bacterial cells by BromoScan assay. The data set is classed as cell-based.
Data set [7] is filed under the species Homo sapiens. Briefly: Selectivity ratio of IC50 for His tagged recombinant BRD4 bromodomain 1 (unknown origin) to IC50 for His tagged recombinant CBP (unknown origin).
Data set [8] has as its target T2, CREB-binding protein (Homo sapiens, UniProt Q92793). Briefly: Binding affinity to human CBP (R1081 to G1197) expressed in bacterial cells by BromoScan assay. The data set is classed as cell-based.
Target sequence in this assay (Q92793 2-2442 limits assumed): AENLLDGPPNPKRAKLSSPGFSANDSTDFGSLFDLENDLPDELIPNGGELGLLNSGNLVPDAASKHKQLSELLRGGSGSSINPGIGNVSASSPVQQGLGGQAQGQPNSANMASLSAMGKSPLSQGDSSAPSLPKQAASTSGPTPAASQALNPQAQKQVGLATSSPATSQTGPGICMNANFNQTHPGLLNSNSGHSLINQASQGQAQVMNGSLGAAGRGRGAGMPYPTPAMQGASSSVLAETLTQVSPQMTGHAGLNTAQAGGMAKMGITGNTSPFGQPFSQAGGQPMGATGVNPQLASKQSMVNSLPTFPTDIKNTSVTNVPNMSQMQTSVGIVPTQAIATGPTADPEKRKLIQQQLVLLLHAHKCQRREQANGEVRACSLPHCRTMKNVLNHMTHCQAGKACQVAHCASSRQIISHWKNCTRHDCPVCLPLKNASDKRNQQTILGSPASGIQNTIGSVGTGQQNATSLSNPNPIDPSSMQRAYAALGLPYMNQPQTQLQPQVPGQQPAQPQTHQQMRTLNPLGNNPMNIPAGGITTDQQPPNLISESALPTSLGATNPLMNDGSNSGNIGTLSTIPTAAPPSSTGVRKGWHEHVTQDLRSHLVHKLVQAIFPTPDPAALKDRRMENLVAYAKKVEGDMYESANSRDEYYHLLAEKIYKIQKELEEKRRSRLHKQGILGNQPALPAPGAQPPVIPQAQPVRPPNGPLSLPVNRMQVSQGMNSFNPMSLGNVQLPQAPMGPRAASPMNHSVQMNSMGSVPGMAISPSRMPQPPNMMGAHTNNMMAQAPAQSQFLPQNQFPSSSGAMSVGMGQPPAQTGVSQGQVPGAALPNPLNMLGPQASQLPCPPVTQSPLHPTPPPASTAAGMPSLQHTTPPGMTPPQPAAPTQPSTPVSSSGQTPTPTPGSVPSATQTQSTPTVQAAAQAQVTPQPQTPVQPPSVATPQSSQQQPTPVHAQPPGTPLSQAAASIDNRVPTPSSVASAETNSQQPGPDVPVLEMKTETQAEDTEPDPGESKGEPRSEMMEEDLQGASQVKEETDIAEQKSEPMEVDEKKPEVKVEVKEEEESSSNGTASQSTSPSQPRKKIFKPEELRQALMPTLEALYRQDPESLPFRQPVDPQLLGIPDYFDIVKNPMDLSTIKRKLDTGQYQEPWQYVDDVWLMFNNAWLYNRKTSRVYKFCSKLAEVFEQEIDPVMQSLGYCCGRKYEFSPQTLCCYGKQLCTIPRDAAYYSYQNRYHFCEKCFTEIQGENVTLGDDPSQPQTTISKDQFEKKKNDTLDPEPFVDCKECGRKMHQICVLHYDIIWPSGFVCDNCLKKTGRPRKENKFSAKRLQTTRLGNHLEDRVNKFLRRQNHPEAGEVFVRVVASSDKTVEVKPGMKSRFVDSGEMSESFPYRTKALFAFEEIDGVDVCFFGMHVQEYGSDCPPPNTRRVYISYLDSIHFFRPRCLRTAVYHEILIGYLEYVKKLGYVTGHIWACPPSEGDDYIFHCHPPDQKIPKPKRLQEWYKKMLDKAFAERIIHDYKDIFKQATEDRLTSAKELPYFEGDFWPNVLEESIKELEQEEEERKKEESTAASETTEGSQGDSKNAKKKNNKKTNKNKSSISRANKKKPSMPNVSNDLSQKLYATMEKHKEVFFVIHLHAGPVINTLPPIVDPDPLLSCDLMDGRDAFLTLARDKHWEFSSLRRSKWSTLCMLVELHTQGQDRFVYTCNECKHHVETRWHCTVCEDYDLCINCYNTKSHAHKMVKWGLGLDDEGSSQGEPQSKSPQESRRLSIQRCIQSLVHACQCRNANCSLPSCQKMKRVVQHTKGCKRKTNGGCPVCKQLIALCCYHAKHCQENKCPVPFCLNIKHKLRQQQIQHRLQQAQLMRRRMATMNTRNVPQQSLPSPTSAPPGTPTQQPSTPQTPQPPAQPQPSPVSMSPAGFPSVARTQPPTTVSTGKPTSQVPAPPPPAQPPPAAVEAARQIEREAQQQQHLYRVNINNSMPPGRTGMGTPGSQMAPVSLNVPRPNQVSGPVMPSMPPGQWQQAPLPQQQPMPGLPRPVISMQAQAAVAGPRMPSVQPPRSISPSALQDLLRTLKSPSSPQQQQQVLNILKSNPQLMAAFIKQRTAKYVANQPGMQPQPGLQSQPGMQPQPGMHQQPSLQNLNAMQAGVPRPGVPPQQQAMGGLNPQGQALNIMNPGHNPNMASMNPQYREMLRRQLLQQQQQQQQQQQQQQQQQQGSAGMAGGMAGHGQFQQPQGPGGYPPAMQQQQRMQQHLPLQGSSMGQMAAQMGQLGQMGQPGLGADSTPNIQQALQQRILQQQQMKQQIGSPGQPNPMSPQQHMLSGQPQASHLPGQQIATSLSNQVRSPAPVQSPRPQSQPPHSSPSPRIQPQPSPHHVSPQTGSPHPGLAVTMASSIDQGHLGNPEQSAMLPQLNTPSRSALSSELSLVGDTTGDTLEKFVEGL
Data set [9] deals with T3, Bromodomain-containing protein 9 (Homo sapiens, UniProt Q9H8M2).
T3 sequence (Q9H8M2 whole entry): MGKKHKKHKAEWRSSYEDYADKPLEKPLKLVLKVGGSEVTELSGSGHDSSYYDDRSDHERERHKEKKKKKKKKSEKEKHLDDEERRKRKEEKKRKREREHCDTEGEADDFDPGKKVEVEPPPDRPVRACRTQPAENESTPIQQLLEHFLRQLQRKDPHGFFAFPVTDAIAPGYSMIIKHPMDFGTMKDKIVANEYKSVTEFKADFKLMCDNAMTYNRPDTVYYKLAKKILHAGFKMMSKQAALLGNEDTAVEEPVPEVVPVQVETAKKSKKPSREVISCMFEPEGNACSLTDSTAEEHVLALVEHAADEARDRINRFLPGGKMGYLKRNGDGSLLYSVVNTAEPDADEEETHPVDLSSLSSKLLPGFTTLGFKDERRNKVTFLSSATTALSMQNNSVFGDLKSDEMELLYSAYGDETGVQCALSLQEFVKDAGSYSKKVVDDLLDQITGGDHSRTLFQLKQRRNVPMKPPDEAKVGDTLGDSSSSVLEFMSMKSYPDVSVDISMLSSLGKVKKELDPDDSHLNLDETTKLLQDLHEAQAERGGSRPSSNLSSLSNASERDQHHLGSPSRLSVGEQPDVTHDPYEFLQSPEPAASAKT
Briefly: Binding affinity to human BRD9 (R130 to V259) expressed in bacterial cells by BromoScan assay. The data set is classed as cell-based.

In data set [10] the target is CREB-binding protein/Histone acetyltransferase p300 (Homo sapiens, UniProt Q09472+Q92793). In words: Inhibition of P300/CBP in human MV4-11 cells assessed as reduction in MYC expression after 4 hrs by luminescence based assay. The data set is classed as cell-based. The method in brief: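 MV-4-11 cells plated at 10,000 per well in RPMI1640 with 10% FBS and 2 mM L-glutamine. Compounds added in DMSO at a final 0.1% and incubated 4 h at 37 °C before MYC expression read-out; EC50 derived.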

A short description of data set [11]: Intrinsic clearance in mouse liver microsomes at 1 uM in presence of NADPH by LC-MS/MS analysis. The following applies: read-out: CLH. The data set is classed as ADME, microsome. Background: Liver microsomes are a subcellular fraction often used to study metabolism.
Data set [12] deals with Bromodomain-containing protein 4 (Homo sapiens, UniProt O60885). Briefly: Inhibition of His tagged recombinant BRD4 bromodomain 1 (unknown origin) by TR-FRET assay. The method in brief:
(§2)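 Recombinant His-tagged bromodomains purified by Ni affinity, tag removed with thrombin, checked by mass spectrometry. Assay is TR-FRET competition against a biotinylated small-molecule ligand. Normalized inhibition vs concentration fit to 4-parameter Hill equation; […] for optimization.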

The target of data set [13] is T4, Transcription intermediary factor 1-alpha (Homo sapiens, UniProt O15164).
T4 sequence (O15164 whole entry): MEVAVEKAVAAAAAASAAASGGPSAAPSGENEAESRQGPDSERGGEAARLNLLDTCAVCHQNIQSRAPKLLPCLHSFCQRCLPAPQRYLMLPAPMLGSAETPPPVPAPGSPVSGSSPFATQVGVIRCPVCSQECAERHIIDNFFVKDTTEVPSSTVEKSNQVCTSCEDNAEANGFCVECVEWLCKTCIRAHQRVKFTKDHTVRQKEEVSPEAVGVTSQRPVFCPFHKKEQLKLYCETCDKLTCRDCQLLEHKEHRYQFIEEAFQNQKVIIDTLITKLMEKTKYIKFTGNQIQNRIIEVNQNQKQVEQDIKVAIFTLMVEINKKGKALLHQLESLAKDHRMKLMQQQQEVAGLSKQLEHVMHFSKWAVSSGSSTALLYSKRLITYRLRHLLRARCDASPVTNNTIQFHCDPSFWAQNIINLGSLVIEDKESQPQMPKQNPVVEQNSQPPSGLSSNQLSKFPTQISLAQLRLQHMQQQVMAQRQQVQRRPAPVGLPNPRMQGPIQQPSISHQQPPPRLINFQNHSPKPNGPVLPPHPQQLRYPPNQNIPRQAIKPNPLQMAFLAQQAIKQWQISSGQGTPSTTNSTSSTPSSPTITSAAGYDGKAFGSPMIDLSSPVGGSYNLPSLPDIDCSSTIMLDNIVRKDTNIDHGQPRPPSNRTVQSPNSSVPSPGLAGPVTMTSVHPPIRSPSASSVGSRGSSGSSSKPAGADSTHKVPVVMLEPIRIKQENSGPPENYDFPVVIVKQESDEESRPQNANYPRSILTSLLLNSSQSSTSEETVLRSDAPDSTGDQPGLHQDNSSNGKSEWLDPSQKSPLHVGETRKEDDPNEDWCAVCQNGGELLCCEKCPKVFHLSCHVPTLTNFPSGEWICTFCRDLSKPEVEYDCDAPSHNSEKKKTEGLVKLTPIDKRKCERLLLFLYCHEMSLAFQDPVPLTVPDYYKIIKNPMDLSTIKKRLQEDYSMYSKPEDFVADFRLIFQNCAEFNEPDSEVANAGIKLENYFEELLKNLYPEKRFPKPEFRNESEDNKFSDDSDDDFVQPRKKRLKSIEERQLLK
In words: Binding affinity to human TRIM24 (G862 to E980) expressed in bacterial cells by BromoScan assay. The data set is classed as cell-based.

A short description of data set [14]: Half life in CD-1 mouse at 1 mg/kg, iv by LC-MS/MS analysis. The data set is classed as ADME, organism-based. The following applies: in vivo. The method in brief: as §1
Data set [15] in a line: Oral bioavailability in CD-1 mouse at 5 mg/kg by LC-MS/MS analysis. The data set is classed as ADME, organism-based. The following applies: in vivo. The method, boiled down: as §1
The nature of data set [16]: Intrinsic clearance in rat liver microsomes at 1 uM in presence of NADPH by LC-MS/MS analysis. The following applies: read-out: CLH. The data set is classed as ADME, microsome.
The target in data set [17] is T2, CREB-binding protein. In words: Inhibition of His tagged recombinant CBP (unknown origin) by TR-FRET assay. The method in brief: as §2
For orientation: In TR-FRET formats the signal depends on donor and acceptor labels being close together.
Target sequence in this assay (Q92793 whole entry): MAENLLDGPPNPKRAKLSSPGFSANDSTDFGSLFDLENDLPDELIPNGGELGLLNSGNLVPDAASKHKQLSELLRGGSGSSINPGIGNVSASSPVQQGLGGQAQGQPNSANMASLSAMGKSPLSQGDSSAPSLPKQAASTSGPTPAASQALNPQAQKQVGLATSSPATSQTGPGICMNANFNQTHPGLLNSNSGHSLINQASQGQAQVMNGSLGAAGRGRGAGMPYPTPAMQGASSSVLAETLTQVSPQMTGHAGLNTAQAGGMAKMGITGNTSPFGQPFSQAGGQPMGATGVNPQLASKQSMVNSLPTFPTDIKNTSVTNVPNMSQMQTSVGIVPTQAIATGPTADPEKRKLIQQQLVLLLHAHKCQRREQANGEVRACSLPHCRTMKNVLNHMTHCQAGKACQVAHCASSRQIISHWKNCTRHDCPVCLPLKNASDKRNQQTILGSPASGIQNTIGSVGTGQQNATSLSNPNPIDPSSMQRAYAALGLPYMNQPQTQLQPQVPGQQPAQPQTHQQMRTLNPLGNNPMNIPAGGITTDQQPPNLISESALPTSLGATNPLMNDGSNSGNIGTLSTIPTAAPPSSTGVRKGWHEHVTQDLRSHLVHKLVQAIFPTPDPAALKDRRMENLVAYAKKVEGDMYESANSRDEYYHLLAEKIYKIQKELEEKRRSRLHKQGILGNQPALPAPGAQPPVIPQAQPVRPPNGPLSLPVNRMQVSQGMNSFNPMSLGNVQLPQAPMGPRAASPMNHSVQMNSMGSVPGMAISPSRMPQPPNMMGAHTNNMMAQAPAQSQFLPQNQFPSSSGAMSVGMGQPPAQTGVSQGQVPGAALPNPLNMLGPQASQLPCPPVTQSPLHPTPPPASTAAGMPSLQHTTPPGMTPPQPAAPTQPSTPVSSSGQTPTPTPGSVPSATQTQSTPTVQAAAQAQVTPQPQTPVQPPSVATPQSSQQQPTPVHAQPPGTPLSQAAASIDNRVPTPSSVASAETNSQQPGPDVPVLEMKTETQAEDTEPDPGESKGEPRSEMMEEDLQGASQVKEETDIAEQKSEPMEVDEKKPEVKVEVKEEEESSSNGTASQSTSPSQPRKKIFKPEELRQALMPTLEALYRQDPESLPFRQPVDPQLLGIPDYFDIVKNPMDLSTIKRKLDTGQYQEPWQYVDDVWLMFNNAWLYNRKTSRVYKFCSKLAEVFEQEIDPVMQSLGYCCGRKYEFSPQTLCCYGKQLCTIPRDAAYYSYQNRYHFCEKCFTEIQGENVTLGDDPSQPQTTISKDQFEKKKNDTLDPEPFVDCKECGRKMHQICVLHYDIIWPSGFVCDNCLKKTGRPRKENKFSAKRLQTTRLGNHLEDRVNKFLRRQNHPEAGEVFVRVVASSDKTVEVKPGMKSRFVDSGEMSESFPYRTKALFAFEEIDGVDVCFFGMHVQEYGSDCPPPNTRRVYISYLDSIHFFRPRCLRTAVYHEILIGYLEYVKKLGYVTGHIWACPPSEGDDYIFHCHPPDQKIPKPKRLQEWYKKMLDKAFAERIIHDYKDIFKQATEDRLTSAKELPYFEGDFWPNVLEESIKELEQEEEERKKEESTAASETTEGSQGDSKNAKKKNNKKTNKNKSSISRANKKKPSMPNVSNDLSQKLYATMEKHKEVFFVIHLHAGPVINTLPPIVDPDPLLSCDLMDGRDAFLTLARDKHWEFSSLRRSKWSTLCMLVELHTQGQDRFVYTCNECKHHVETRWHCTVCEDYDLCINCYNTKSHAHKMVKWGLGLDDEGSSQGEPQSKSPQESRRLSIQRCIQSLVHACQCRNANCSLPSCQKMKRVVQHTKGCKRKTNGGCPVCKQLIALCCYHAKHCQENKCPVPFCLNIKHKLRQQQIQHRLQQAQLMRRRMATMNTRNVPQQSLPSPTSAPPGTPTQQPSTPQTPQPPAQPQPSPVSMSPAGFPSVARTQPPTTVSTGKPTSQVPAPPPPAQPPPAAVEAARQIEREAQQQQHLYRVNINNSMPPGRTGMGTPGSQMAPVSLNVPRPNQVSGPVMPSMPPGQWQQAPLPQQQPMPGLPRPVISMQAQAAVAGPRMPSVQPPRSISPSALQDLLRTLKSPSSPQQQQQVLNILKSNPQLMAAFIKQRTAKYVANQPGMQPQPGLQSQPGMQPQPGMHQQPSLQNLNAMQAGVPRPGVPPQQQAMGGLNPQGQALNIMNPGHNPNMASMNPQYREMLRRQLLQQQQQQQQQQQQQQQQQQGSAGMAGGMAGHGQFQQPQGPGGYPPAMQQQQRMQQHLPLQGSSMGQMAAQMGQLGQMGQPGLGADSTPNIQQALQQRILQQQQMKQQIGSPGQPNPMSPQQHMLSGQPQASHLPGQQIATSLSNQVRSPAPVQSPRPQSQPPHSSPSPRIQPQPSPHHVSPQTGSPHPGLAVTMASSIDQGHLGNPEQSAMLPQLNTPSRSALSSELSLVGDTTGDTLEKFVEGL

Data set [18] addresses T2, CREB-binding protein. In words: Inhibition of His tagged recombinant CBP (unknown origin) at 50 uM by HTS assay. The method, boiled down:
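HTS TR-FRET competition of biotinylated ligand binding to recombinant His-tagged CBP bromodomain (tag thrombin-cleaved after Ni affinity). Highest concentration tested 50 μM. IC50 from 4-parameter Hill fit of normalized inhibition, reported as geometric mean of 2–8 replicates.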
Target sequence in this assay (Q92793 2-2442 limits assumed): as the sequence (Q92793 2-2442 limits assumed) above

Data set [19] deals with Chromatin remodeling regulator CECR2 (Homo sapiens, UniProt Q9BXF3). In words: Inhibition of His tagged recombinant CECR2 (unknown origin) by TR-FRET assay. The method in brief: as §2
The target in data set [20] is T3, Bromodomain-containing protein 9. In words: Inhibition of His tagged recombinant BRD9 (unknown origin) by TR-FRET assay. The method in brief:
as §2

Data set [21] is filed under the species Homo sapiens. In words: Selectivity ratio of IC50 for His tagged recombinant CBP (unknown origin) to IC50 for His tagged recombinant BRD4 bromodomain 1 (unknown origin).

`CNC(=O)c1c[nH]c2c(C(C)C)nc(N3CCCc4cc(-c5cnn(C)c5)c(C(F)F)cc43)cc12`: in data set [1], the clearance is 18.2 mL/min/kg. Besides, the Kd in [2], in [4], in [9] and in data set [13] was more than 10 µM throughout. The CLint scaled at 1 µM in data set [3] turned out to be 13 mL/min/kg; in data set [11] it was 50 mL/min/kg; in data set [16], 25 mL/min/kg. Moreover, the Vd in [5] was found to be 1.9 L/kg. For the same compound, the result in data set [6] and in [8] was Active. For the same compound, the Ratio IC50 in [7] came out at 1050. In addition, the EC50 in data set [10] stood at 0.053 µM. The values for the IC50 in [12] and in data set [17] were 2.3 µM and 0.0022 µM, respectively. The half-life in data set [14] is 1.3 h. The same compound came in with a bioavailability in data set [15] of 52%.

As to `COC(=O)c1c[nH]c2ccccc12`, the Ratio IC50 in data set [7] was more than 1. Besides, the IC50 is more than 100 µM in [12] and 99 µM in [17]. In addition, the inhibition entry in data set [18] is “Active”.

Take `Cn1cc(-c2cc3c(cc2C(F)F)N(c2cc(N4CCOCC4)c4c(c2)n(C)c(=O)n4C)CCC3)cn1`: the figures for the CLint scaled at 1 µM in data set [3], in [11] and in data set [16] were 15 mL/min/kg, 48 mL/min/kg and 23 mL/min/kg, respectively. The Ratio IC50 in data set [7] turned out to be 310. The concentration for a half-maximal effect (EC50) in [10] was 0.012 µM. The 50% inhibitory concentration (IC50) is 1.1 µM in [12] and 0.0036 µM in data set [17].

Consider `C[C@@H]1CC(=O)Nc2cccc(N3CCCc4cc(-c5cnn(C)c5)c(C(F)F)cc43)c2N1`, for which the IC50 is more than 20 µM in data set [19], 4.5 µM in data set [12], more than 20 µM in data set [20] and 0.0034 µM in [17]. Besides, the Ratio IC50 in [7] is 1300.

For `Cn1c(=O)sc2cc(N)ccc21`, the IC50 in [12] and in data set [17] was more than 100 µM throughout. Also, the inhibition entry in data set [18] is “Active”.

As for `Cc1ccc(S(=O)(=O)Nc2ccc3c(c2)CCC(=O)N3C)s1`, the Ratio IC50 in [7] was 0.23; in [21], 4.4. Besides, the IC50 worked out at 5.2 µM in [12] and 23 µM in [17].

As a reminder, the Kd is a measure of binding affinity in units of concentration. Low readings indicate tighter binding, high ones weaker binding. In general, EC50 refers to the concentration at which the effect is half-maximal. One may read the IC50 as the midpoint of a concentration-inhibition curve. A word on the half-life: it is how long it takes for the measured level to halve. Read a high half-life as slow loss. What is called bioavailability is dose-corrected exposure relative to a reference, in per cent. Lower therefore signals little systemic uptake.
